Source: ChEMBL document CHEMBL1144824, “Oximes: metabolic activation and structure-allergenic activity relationships” (J Med Chem, 2008)

Key:
Mus musculus [1] = experiment: Dermal toxicity in CBA/Ca mouse assessed as skin sensitization stimulation index by measuring increase in [3H]thymidine incorporation at 0.1% w/v administered on ear dorsum by local lymph node assay relative to control; assay type: organism-based, Skin of body; settings: in vivo, topical_or_ocular
In short: (§1)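 Female CBA/Ca mice, 8 weeks, n = 3 or 4 per group, 25 µL of test compound in vehicle per OECD 429 LLNA; vehicle-only controls. Day 5: 250 µL PBS with 20 µCi [3H]thymidine i.v. After 5 h, draining auricular nodes were pooled per group, cells suspended and counted by β-scintillation. SI = mean dpm/node of test group over control; SI above 3 counted positive.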

[2] = Dermal toxicity in CBA/Ca mouse assessed as skin sensitization stimulation index by measuring increase in [3H]thymidine incorporation at 10% w/v administered on ear dorsum by local lymph node assay relative to control; parameters: species or system Skin of body; settings: in vivo, topical_or_ocular; in short: as §1
Mus musculus [3] = species on record: Mus musculus; experiment: Dermal toxicity in CBA/Ca mouse assessed as drug level inducing 3 times increase in skin sensitization stimulation index by measuring [3H]thymidine incorporation relative to control; assay type: organism-based; settings: in vivo
In short: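 Local lymph node assay per OECD Guideline 429 in female CBA/Ca mice, 8 weeks old, groups of 3 or 4. Each mouse got 25 µL of test compound in vehicle; controls got vehicle alone. Five days after first treatment, mice were dosed i.v. with 20 µCi [3H]thymidine in PBS. Auricular lymph nodes were pooled per group 5 h later and counted by β-scintillation. Value is the concentration giving SI (test/control) of 3.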

Mus musculus [4] = experiment: Dermal toxicity in CBA/Ca mouse assessed as skin sensitization stimulation index by measuring increase in [3H]thymidine incorporation at 1% w/v administered on ear dorsum by local lymph node assay relative to control; assay type: organism-based, Skin of body; settings: in vivo, topical_or_ocular; in short: as §1
Mus musculus [5] = experiment: Dermal toxicity in CBA/Ca mouse assessed as skin sensitization stimulation index by measuring increase in [3H]thymidine incorporation at 20% w/v administered on ear dorsum by local lymph node assay relative to control; assay type: organism-based, Skin of body; settings: in vivo, topical_or_ocular; in short: as §1
Mus musculus [6] = experiment: Dermal toxicity in CBA/Ca mouse assessed as skin sensitization stimulation index by measuring increase in [3H]thymidine incorporation at 5% w/v administered on ear dorsum by local lymph node assay relative to control; assay type: organism-based, Skin of body; settings: in vivo, topical_or_ocular; in short: as §1

CC1=CCCC/C1=N\O
Activity (Mus musculus [1]): 1
Activity [2]: 7.91
Activity (Mus musculus [3]): 160 mM
Activity (Mus musculus [4]): 2.36
Activity (Mus musculus [5]): 11.3
Activity (Mus musculus [6]): 5.03

O/N=C\c1ccccc1
Activity (Mus musculus [1]): 1.75
Activity [2]: 2.33
Activity (Mus musculus [3]): > 1700 mM
Activity (Mus musculus [4]): 1.8
Activity (Mus musculus [5]): 2.56
Activity (Mus musculus [6]): 1.55

O/N=C1/C=CCCC1
Activity (Mus musculus [1]): 1.54
Activity (Mus musculus [3]): 55 mM
Activity (Mus musculus [4]): 4.1
Activity (Mus musculus [6]): 7.6

CC1=C/C(=N/O)CCC1
Activity (Mus musculus [1]): 0.76
Activity [2]: 5.34
Activity (Mus musculus [3]): 180 mM
Activity (Mus musculus [4]): 2.1
Activity (Mus musculus [5]): 7.3
Activity (Mus musculus [6]): 5.06

C/C=C/C(CC)=N/O
Activity (Mus musculus [1]): 0.99
Activity [2]: 3.34
Activity (Mus musculus [3]): 790 mM
Activity (Mus musculus [4]): 0.99
Activity (Mus musculus [5]): 6.62
Activity (Mus musculus [6]): 1.69

CC1=C(C)/C(=N/O)CCC1
Activity (Mus musculus [1]): 1.1
Activity [2]: 1.16
Activity (Mus musculus [3]): > 1400 mM
Activity (Mus musculus [4]): 1.24
Activity (Mus musculus [5]): 1.3
Activity (Mus musculus [6]): 1.43

ON=C1CCCCC1 [CYCLOHEXANONE OXIME]
Activity (Mus musculus [1]): 0.96
Activity [2]: 1.17
Activity (Mus musculus [3]): > 1800 mM
Activity (Mus musculus [4]): 0.9
Activity (Mus musculus [5]): 0.84
Activity (Mus musculus [6]): 0.77
